Laboratory results as given in ChEMBL document CHEMBL4513216, “Probing the Open Global Health Chemical Diversity Library for Multistage-Active Starting Points for Next-Generation Antimalarials” (ACS Infect Dis, 2020).

Assay: Toxicity liver stage against HepG2, at 10uM
Format: cell-based
Design: test concentration 10 uM, cell line HepG2-A16-CD81EGFP
Settings: human, HepG2-A16-CD81EGFP cells; read-out: INHIBITION
Outline: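 Uninfected HepG2-A16-CD81EGFP cells, 3 × 10^3 per well, 1536-well, plated on prespotted compound at 10 μM final, parasite-free screening media added to match infected plates; puromycin 10 μM positive, DMSO 0.5% negative; run in parallel with 48 h PbLuc assay at 37 °C, 5% CO2; viability by CellTiter-Glo luminescence, normalized to controls.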

Compound | cytotoxicity at 10 µM
COCC(=O)NCC(Cc1cccc(F)c1)n1cccc1 (stereo not given) | 2.55%
Cc1cc(NC(=O)NCCCSc2nncn2C)no1 | 0.0537%
CCN1CC2(CC1=O)CN(Cc1ccco1)CCN(C(=O)N(C)C)C2 (stereo not given) | -6.05%
Cc1ccc(CN2CCCC2(C(N)=O)c2cnccn2)c(C)c1 (stereo not given) | 4.11%
O=C(CCc1ccncc1)N1CCCC(N2CCNC2=O)C1 (stereo not given) | 2.71%
O=C(NCCNS(=O)(=O)C1CCCCC1)c1ccccc1 | -3.82%
COCCn1ccc(=O)c(OCC(=O)Nc2cccc(Cl)c2)c1C | 2.16%
CCCN1CCCC2(CCN(S(=O)(=O)c3cc(C)nn3CC)C2)C1=O (stereo not given) | 4.82%
O=C(Nc1ccc(Cl)cn1)C1CCCN(CCc2ccccn2)C1 (stereo not given) | 7.33%
N#Cc1ccc(C(=O)N2CCC3(CC2)C(=O)Nc2ccccc23)cn1 | 13.5%
CCN(Cc1cc(-c2ccccn2)no1)C1CCS(=O)(=O)C1 (stereo not given) | -14.9%
c1cnc(N2CC[C@@H]3CN(Cc4ccncc4)CCO[C@@H]3C2)nc1 | 5.53%
O=C(NCCn1ccnc1)N1CCN(Cc2cccs2)CC1 | -7.49%
COCCN1CCC(NC(=O)NCC2(c3cccc(F)c3)CC2)C1 (stereo not given) | 5.59%
CC(=O)N1CCN(C(=O)Cn2ccc3c(Cl)cccc32)CC1 | -0.643%
CC(C)c1sc(Cl)nc1C(=O)N1CCN(Cc2ccccc2)CC1 | -2.7%
CC(C)NC(=O)c1ccc2c(c1)C1(CCN(C)CC1)C(=O)N2 | -0.201%
NC(=O)C1CN(c2ccc3c(Cl)ccnc3c2F)CCO1 (stereo not given) | 3.06%
CC(C)n1cnc2c1C(C(=O)N1CCCC1)N(S(C)(=O)=O)CC2 (stereo not given) | -5.15%
O=C(Cc1ccccc1)NCCNC(=O)c1scnc1Cl | -1.55%
Cn1nc(Cn2cccc2)c2c1CN(Cc1ccsc1)C2 | -133%
Cc1cc(N2CCN(C(=O)Cc3ccc4c(c3)OCO4)CC2)cc(C)n1 | -18%

Compound | cytotoxicity at 10 µM
CN1CCN([C@@H]2CN(C(=O)Cc3ccsc3)[C@@H]3CCCO[C@H]23)CC1 | 2.87%
CCS(=O)(=O)N1CCC(Nc2ccc(C#N)cc2F)CC1 | 5.65%
O=C(c1ccc2c(c1)OCCCO2)N1CCCCC1C1OCCO1 (stereo not given) | -0.158%
CSCCCNc1nccc(-c2cc(C(=O)O)ccn2)n1 | 3.49%
CCN1CC(C(=O)NCc2noc(Cc3ccccc3)n2)CCC1=O (stereo not given) | -4.7%
Cc1ccc2c(n1)N(CCN(C)C)CCN(C(=O)c1ccco1)C2 | -65.8%
Cc1n[nH]c(C)c1CNCC(O)c1cccc(Cl)c1 (stereo not given) | 4.91%
CCOc1cccc2c1OCC(C(=O)NS(=O)(=O)Cc1ccccc1)=C2 | -7.22%
CN1CC(=O)N(c2cccc(F)c2)CC12CCN(Cc1ccsc1)C2 (stereo not given) | 4.93%
CCS(=O)(=O)CC(=O)NCC1(c2c(F)cccc2F)CCCC1 | -3.32%
NCc1ccc(Oc2cccc(Cl)c2Cl)cc1 | 7.25%
CN(Cc1noc(C(C)(C)C)n1)Cc1ccccc1N1CCCC1 | -1.78%
CCc1cc(CNC(=O)N2Cc3ccccc3N(C)CC2C)[nH]n1 (stereo not given) | 16.3%
c1ccc(CN2Cc3[nH]nc(COc4cccnc4)c3C2)nc1 | -109%
O=C(Nc1cccc(C(F)(F)F)c1)N1CCN(CCn2ccnc2)CC1 | -25.3%
CCCn1cc(S(=O)(=O)N[C@H]2CN(C(C)=O)C[C@@H]2C2CC2)cn1 | -1.48%
CC(=O)NCCc1ccc(S(=O)(=O)Nc2cc(F)ccc2C)s1 | -13.6%
Cc1noc(C)c1CN1CCCC1C(=O)OCc1ccccc1 (stereo not given) | 3.23%
O=C(c1ccoc1)N1CCCC2(CCC(=O)N2Cc2ccncc2)C1 (stereo not given) | -3.55%
O=C(NCC1CC1)Nc1cnc2ccc(F)cc2c1O | -8.58%
CSc1nsc(NC(=O)N2CCc3ccccc3C2)n1 | 11.3%
CNS(=O)(=O)CCn1cc(-c2ccc(OC)c(OC)c2)nn1 | 1.9%

Compound | cytotoxicity at 10 µM
CCN1CCN(CCNC(=O)c2ccn(-c3ccc(F)cc3)n2)CC1 | -26.2%
O=C(Cc1ccon1)Nc1cncc(Br)c1O | 7.06%
O=C(c1cnccn1)N1C[C@@H]2CCN(c3cccnc3)C[C@@H]2C1 | -65.8%
C[C@@H]1CN(C(=O)c2cccc(F)c2)C[C@]12CCN(c1ccsc1)C2=O | -80%
c1cnn(C2CN(c3ncnc4[nH]ccc34)C2)c1 | 1.87%
Cc1cc(NC(=O)CNC(C)(C)c2ccc3c(c2)OCO3)on1 | 7.51%
O=C(Nc1nccs1)N(CCO)Cc1ccsc1 | 1.4%
CSc1cc2c(cc1NC(=O)N(C)Cc1cnn(C)c1)OCCO2 | 5.25%
O=C(NCCNc1ncccn1)N1CCN(Cc2cccnc2)CC1 | -3.71%
CCS(=O)(=O)N1CCN(C(C)c2ccccc2OC)CC1 (stereo not given) | 4.55%
COc1c(CNCCNC(=O)c2ccco2)c(C)nn1C | -5.92%
O=C(c1cc[nH]n1)N1CCN(C(c2ccccc2)C(F)(F)F)CC1 (stereo not given) | -6.36%
Cc1ccc(C)c(NC(=O)c2n[nH]c(-n3cnnc3)n2)c1 | 3.43%
Cc1nc(CN2CCC3(CC2)NC(=O)CC3c2cccnc2)cs1 (stereo not given) | -2.27%
CC(C)Cc1cc(C(=O)O)nc2[nH]c(=O)[nH]c(=O)c12 | -0.508%
COc1ccc(C(C(=O)O)N2CCCN(C3CCCC3)CC2)cc1OC (stereo not given) | 7.44%
COCC(NC(=O)c1cn2ccsc2n1)c1ccnn1C (stereo not given) | -47.8%
CCC(CO)N(Cc1cccc(-n2cccn2)c1)Cc1cccs1 (stereo not given) | 7.63%
COc1cccc(C(=O)N2CCCCC2c2nccs2)c1OC (stereo not given) | -14.4%
Cn1cc(C(=O)NCC2CCN(C(=O)NC3CC3)CC2)cn1 | 2.05%
CCn1c(C(=O)N2CCN(CC[S+](C)[O-])CC2)cc2ccccc21 (stereo not given) | -3.49%
CCNc1ncc(C(=O)NCc2cccc(OC(F)(F)F)c2)cn1 | -2.94%

Compound | cytotoxicity at 10 µM
COc1ccc(C2=CCN(C(=O)C3CC(=O)N(C4CC4)C3)CC2)cc1 (stereo not given) | -6.66%
Cc1ccc(N2C[C@@H]3CN(C(=O)NC4CCCC4)C[C@]3(C(=O)O)C2)nn1 | 19.5%
FC(F)(F)c1cc(C2CCCN(Cc3cccnc3)C2)n[nH]1 (stereo not given) | -45.7%
Cc1ccc2c(c1)C(=O)CC1(CCN(Cc3ccccc3)CC1)O2 | 2.81%
O=C(NCCCC(=O)N1Cc2ccccc2C1)NCc1nccs1 | -1.37%
c1cnnc(N2CCCC2CNCc2nc(-c3ccsc3)no2)c1 (stereo not given) | -7.7%
CC(Cc1ccsc1)NC(=O)c1cc(N2CCNC2=O)ccc1F (stereo not given) | -4.62%
COc1ccc(Cl)cc1S(=O)(=O)N(C)CC(N)=O | 7.82%
NC(=O)CN1CCC(NC2CSCCc3ccccc32)CC1 (stereo not given) | -3.21%
Cc1noc([C@@H]2C[C@H]3CN(CC4CCOCC4)C[C@H]3O2)n1 | -137%
CNc1cc(C)nc(N2CCC3(CC2)[C@H](O)C[C@@H]3OCCN(C)C)n1 | -1.26%
Cc1ccc(O)c(C(=O)N2CCC3(CCCNC3)C2)c1 (stereo not given) | -10.2%
CN(C)Cc1nc2c(o1)CN(C(=O)NCc1cccc(F)c1)C2 | 5.32%
O=C(c1ccc(S(=O)(=O)NCc2ccon2)cc1)N1CCCCCC1 | 0.424%
COc1ccccc1Cc1nnc(SCCS(C)(=O)=O)o1 | 5.89%
CN(C)C(=O)N1CCC2(CC1)CN(Cc1ccccn1)C(=O)CO2 | 2.99%
CCc1ccc(CN2CCCC(c3nn(C)c(=O)n3CC)C2)nc1 (stereo not given) | 1.93%
OC12CCC(CC1)N(Cc1ccc(F)cc1)C2CN1CCOCC1 (stereo not given) | 5.29%
CC(C)C(C)N(Cc1cnc2ccccc2n1)Cc1ccco1 (stereo not given) | 14.7%
O=C(NCCCn1ccnc1)C1COCC(=O)N1Cc1ccccc1 (stereo not given) | 12.3%
O=C1CCCN1Cc1ncn2c1CN(Cc1cccs1)CCC2 | -84.1%
COc1ccccc1C1(CNCc2cccc(O)c2)CCOCC1 | 9.18%

Compound | cytotoxicity at 10 µM
Cn1ccnc1CN1CCN(Cc2ccccc2)[C@@H]2CS(=O)(=O)C[C@@H]21 | -3.41%
Cc1cc(C)n(CC(=O)N2CCC(c3nc(C(C)C)no3)CC2)n1 | 9.1%
CC[C@H]1CN(S(C)(=O)=O)CC[C@H]1CC(=O)NCCSC | 3.45%
N[C@@H]1CCC[C@@H](Oc2ccc(F)cc2Oc2ccccc2)[C@@H]1O | -7.39%
Cc1ccccc1-c1noc(CN2CCC(N3CCNC3=O)CC2)n1 | 11.6%
Cc1ccc(CCNC(=O)Cn2nc(C)n(Cc3ccccc3)c2=O)s1 | -3.66%
Cc1nc(=O)c(CC(=O)N2C[C@H]3CC[C@@H](C2)N(CC2CCC2)C3)c[nH]1 | 1.43%
O=C(Nc1nc2c(s1)CN(C(=O)NCc1cccs1)CC2)C1CC1 | -0.707%
CCN(CC)[C@@H]1CN(C(=O)c2ccnnc2)[C@@H]2CCCO[C@H]12 | -146%
O=C(O)c1ccc(OC2CCOCC2)cc1 | -6.11%
O=c1[nH]ncn1-c1cccc(C(F)(F)F)c1 | -2%
CCC(CNC(=O)C1CC1)(OC)c1ccccc1 (stereo not given) | -4.34%
Cc1cc(C(F)(F)F)nc(CNc2nc(C)nc3c2cnn3C)n1 | -2.24%
CC(C)C(N)C1=NC(=C2N=CN=N2)NO1 (stereo not given) | 8.86%
O=C(Nc1cccnc1)[C@H]1C[C@H]2CN(S(=O)(=O)C3CC3)C[C@@H]1O2 | -71.8%
CC(=O)N1N=C(c2ccco2)OC1C(=O)NCC(C)C (stereo not given) | -5.31%
COc1ccc2c(c1)[nH]c1c(N(C)CC3OCCO3)ncnc12 | 18.2%
CN(C)C(=O)CN1CCOCC2(C1)CN(c1ncccn1)CCO2 (stereo not given) | 1.71%
Cc1nn(C)c(C)c1OCC(=O)N1CCC(O)(C(F)(F)F)CC1 | -5.09%
CC(CC(=O)Nc1ccc(C(=O)N(C)C)c(Cl)c1)n1cccc1 (stereo not given) | 7.07%
COCc1ccccc1C(=O)N(C)Cc1ncc(C)c(OC)c1C | -7.55%
Nc1ncnc2[nH]c(N3CCCCC3)nc12 | -1.43%
